Eleven compounds from ChEMBL document CHEMBL4406923, “New Potent DOT1L Inhibitors for in Vivo Evaluation in Mouse” (ACS Med Chem Lett, 2019) can be followed below.

Series [1] can be described thus: Toxicity in NOD-SCID mouse xenografted with human MV4-11 cells assessed as change in body weight at 75 mg/kg, sc administered bid for 20 days. Particulars: in vivo, 480 h. Background: In xenograft studies the graft and the host belong to different species.
For series [2], the system named is Mus musculus. Briefly: In vivo inhibition of DOT1L in NOD-SCID mouse xenografted with human MV4-11 cells assessed as reduction in MEIS1 gene expression at 75 mg/kg, sc administered bid for 20 days by qPCR analysis. Particulars: MV4-11, sc, 480 h.
The test system of series [3] is Mus musculus. Briefly: In vivo inhibition of DOT1L in NOD-SCID mouse xenografted with human MV4-11 cells assessed as reduction in HOXA9 gene expression at 75 mg/kg, sc administered qd for 20 days by qPCR analysis. Particulars: MV4-11, sc, 480 h.
The subject of series [4] is MV4-11. Description: Antitumor activity against human MV4-11 cells xenografted in NOD-SCID mouse assessed as tumor growth inhibition at 75 mg/kg, sc qd administered for 20 days.
The subject of series [5] is MV4-11. Description: Antitumor activity against human MV4-11 cells xenografted in NOD-SCID mouse assessed as tumor growth inhibition at 75 mg/kg, sc administered bid for 20 days. Particulars: MV4-11, sc, 480 h, read-out: TGI.
In series [6] the test system is Mus musculus. Briefly: In vivo inhibition of DOT1L in NOD-SCID mouse xenografted with human MV4-11 cells assessed as reduction in H3K79 dimethylation at 75 mg/kg, sc administered bid for 20 days.
A short description of series [7]: Toxicity in NOD-SCID mouse xenografted with human MV4-11 cells assessed as change in body weight at 75 mg/kg, sc administered qd for 20 days. Particulars: in vivo, 480 h.
In series [8] the target is T1, Histone-lysine N-methyltransferase, H3 lysine-79 specific (Homo sapiens, UniProt Q8TEK3). Description: Inhibition of DOT1L in human HeLa cells assessed as reduction in H3K79 dimethylation measured after 72 hrs by ELISA. The series is classed as cell-based. Background: An ELISA detects its analyte on a solid surface through an enzyme-linked reagent.
Target sequence in this assay (Q8TEK3 whole entry, looked up): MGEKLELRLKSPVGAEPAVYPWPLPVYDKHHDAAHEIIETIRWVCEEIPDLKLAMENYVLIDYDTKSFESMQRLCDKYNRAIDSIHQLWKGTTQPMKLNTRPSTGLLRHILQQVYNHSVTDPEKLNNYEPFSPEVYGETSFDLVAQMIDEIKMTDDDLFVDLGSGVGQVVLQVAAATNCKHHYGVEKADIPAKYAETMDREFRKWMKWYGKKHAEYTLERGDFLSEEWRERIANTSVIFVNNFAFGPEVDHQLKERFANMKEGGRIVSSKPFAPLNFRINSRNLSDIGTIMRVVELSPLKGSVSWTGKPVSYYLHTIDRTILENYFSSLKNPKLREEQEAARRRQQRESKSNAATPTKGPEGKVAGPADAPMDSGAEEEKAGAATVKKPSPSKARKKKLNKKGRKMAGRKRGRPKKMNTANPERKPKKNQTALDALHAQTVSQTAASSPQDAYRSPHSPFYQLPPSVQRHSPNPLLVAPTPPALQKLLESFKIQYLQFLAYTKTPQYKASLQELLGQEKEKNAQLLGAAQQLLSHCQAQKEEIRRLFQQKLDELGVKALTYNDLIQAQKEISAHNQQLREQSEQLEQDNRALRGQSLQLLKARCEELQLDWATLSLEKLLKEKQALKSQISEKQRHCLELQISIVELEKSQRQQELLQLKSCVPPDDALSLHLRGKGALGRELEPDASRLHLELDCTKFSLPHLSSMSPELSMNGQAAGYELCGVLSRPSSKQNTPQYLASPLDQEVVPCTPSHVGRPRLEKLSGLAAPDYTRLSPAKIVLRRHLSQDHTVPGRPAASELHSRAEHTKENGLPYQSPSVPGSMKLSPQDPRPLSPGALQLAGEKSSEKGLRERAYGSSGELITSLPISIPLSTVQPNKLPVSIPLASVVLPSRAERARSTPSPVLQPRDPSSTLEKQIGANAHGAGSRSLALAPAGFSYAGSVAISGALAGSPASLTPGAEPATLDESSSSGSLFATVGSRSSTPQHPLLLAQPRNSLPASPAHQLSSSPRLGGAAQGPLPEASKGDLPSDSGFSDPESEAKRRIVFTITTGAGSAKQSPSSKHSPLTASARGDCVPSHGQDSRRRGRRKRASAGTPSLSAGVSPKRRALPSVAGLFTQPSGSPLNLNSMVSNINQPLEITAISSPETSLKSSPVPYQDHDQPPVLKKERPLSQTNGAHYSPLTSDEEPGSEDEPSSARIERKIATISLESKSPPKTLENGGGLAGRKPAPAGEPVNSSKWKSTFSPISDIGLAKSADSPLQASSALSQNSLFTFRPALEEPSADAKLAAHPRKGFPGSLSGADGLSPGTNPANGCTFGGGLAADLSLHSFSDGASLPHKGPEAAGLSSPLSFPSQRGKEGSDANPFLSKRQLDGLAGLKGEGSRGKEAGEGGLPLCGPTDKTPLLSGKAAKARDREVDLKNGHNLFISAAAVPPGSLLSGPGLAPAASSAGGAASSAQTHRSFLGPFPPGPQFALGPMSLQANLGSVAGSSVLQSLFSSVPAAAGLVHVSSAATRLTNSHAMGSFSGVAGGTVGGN
For series [9], the target named is T1, Histone-lysine N-methyltransferase, H3 lysine-79 specific. Briefly: Inhibition of DOT1L in human MOLM13 cells assessed as reduction in HOXA9 gene expression incubated for 72 hrs by bright-glo luciferase reporter gene assay. In kind it is cell-based. (A reporter such as luciferase makes a cellular process visible.)
Target sequence in this assay (Q8TEK3 whole entry, looked up): as above
The nature of series [10]: Drug uptake in C57BL/6 mouse at 50 mg/kg, sc administered twice daily for 7 days. In kind it is ADME, organism-based. Particulars: in vivo, 168 h.
Series [11] concerns the target T1, Histone-lysine N-methyltransferase, H3 lysine-79 specific. Description: Inhibition of 0.05 nM DOT1L (2 to 416 residues) (unknown origin) using biotinylated nucleosome as substrate and [3H]SAM as co-factor preincubated for 30 mins followed by substrate and cofactor addition and measured after 180 mins by scintillation proximity assay.
Target sequence in this assay (Q8TEK3 whole entry): as the sequence (Q8TEK3 whole entry, looked up) above
The test system of series [12] is Mus musculus. Briefly: In vivo inhibition of DOT1L in NOD-SCID mouse xenografted with human MV4-11 cells assessed as reduction in HOXA9 gene expression at 75 mg/kg, sc administered bid for 20 days by qPCR analysis. The settings on record: MV4-11, sc, 480 h.
The test system of series [13] is Mus musculus. Description: In vivo inhibition of DOT1L in NOD-SCID mouse xenografted with human MV4-11 cells assessed as reduction in MEIS1 gene expression at 75 mg/kg, sc administered qd for 20 days by qPCR analysis. Particulars: MV4-11, sc, 480 h.
Series [14] has as its system Mus musculus. Briefly: In vivo inhibition of DOT1L in NOD-SCID mouse xenografted with human MV4-11 cells assessed as reduction in H3K79 dimethylation at 75 mg/kg, sc administered once daily for 20 days by ELISA.
Series [15] concerns Mus musculus. Briefly: In vivo inhibition of DOT1L in NOD-SCID mouse xenografted with human MV4-11 cells assessed as reduction in H3K79 dimethylation at 75 mg/kg, sc administered twice daily for 20 days.
The nature of series [16]: Lipophilicity, log D of the compound at pH 7.4. The series is classed as physicochemical. Particulars: buffer.
Series [17] has as its target T1, Histone-lysine N-methyltransferase, H3 lysine-79 specific. Briefly: Inhibition of 0.5 nM DOT1L (2 to 416 residues) (unknown origin) using biotinylated nucleosome as substrate and [3H]SAM as co-factor preincubated for 30 mins followed by substrate and cofactor addition and measured after 90 mins by scintillation proximity assay.
Target sequence in this assay (Q8TEK3 whole entry): as the sequence (Q8TEK3 whole entry, looked up) above
Series [18] can be described thus: Intrinsic clearance in rat liver microsomes. In kind it is ADME, Microsome. The settings on record: read-out: CLH.
For series [19], the system named is MV4-11. Description: Antitumor activity against human MV4-11 cells xenografted in sc dosed C57BL/6 mouse assessed as reduction in tumor growth at => MTD. In kind it is functional, organism-based.
Series [20] deals with Cytochrome P450 3A4 (Homo sapiens, UniProt P08684). Description: Induction of CYP3A4 in human hepatocytes. In kind it is ADME, cell-based.
The nature of series [21]: Cmax in C57BL/6 mouse at 100 mg/kg, po bid for 20 days. The settings on record: in vivo. The arrangement: dose 100 mg/kg, route oral. The series is classed as ADME, organism-based.
The nature of series [22]: AUC (0 to 12 hrs) in C57BL/6 mouse at 100 mg/kg, po bid for 20 days. In kind it is ADME, organism-based. Details: dose 100 mg/kg, time < 12 hr, route oral. The settings on record: in vivo.
Series [23] can be described thus: AUC (0 to 12 hrs) in C57BL/6 mouse at 100 mg/kg, po administered as single dose. Particulars: in vivo. The series is classed as ADME, organism-based. The arrangement: dose 100 mg/kg, time < 12 hr, route oral.
A short description of series [24]: Induction of CYP3A4 in rat hepatocytes. The series is classed as ADME, cell-based.
A short description of series [25]: Cmax in C57BL/6 mouse at 100 mg/kg, po administered as single dose. The series is classed as ADME, organism-based. The arrangement: dose 100 mg/kg, route oral. The settings on record: in vivo.
Series [26] in a line: Oral bioavailability in Sprague-Dawley Crl:CD(SD) rat at 3 mg/kg measured upto 24 hrs by LC-MS/MS analysis. In kind it is ADME, organism-based. Particulars: in vivo.
Series [27] relates to Mus musculus. Description: In vivo inhibition of DOT1L in C57BL/6 mouse xenografted with human MV4-11 cells assessed as reduction in HOXA9 gene expression at 200 mg/kg, administered twice daily for 23 days by qPCR analysis. The series is classed as functional, organism-based.
For series [28], the system named is Mus musculus. Briefly: In vivo inhibition of DOT1L in C57BL/6 mouse xenografted with human MV4-11 cells assessed as reduction in H3K79 dimethylation at 200 mg/kg, administered twice daily for 23 days by ELISA relative to control. In kind it is functional. Particulars: 552 h.
Series [29] deals with Mus musculus. Description: In vivo inhibition of DOT1L in C57BL/6 mouse xenografted with human MV4-11 cells assessed as reduction in MEIS1 gene expression at 200 mg/kg, administered twice daily for 23 days by qPCR analysis. In kind it is functional, organism-based.
The nature of series [30]: Oral bioavailability in C57BL/6 mouse at 3 mg/kg measured upto 24 hrs by LC-MS/MS analysis. The series is classed as ADME, organism-based. Particulars: in vivo.
Series [31] concerns MV4-11. Description: Antitumor activity against human MV4-11 cells xenografted in C57BL/6 mouse assessed as tumor growth inhibition at 200 mg/kg, administered twice daily for 23 days. The series is classed as functional, organism-based. An outline of the steps: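 Mice bearing subcutaneous MV4-11 xenografts were treated for 23 days at 200 mg/kg twice daily. Tumor growth inhibition was assessed against control.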

By IC50 is commonly meant the concentration needed to halve the response being measured. For orientation: logD means the decadic logarithm of the distribution of all forms, ionised or not, between an organic phase and buffer at a given pH. A higher logD goes with higher lipophilicity. The term Cmax denotes the maximum level reached in the sampled fluid or tissue. Usually AUC stands for concentration integrated over time. A high value points to high exposure. In general, AUC(0-t) refers to exposure summed from dosing to a finite time, without extrapolation to infinity. High values mean more exposure, low ones less exposure. For orientation: bioavailability means dose-corrected exposure relative to a reference, in per cent. Lower therefore signals poor availability.

Activity calls are given as the source filed them. The calls are words filed in the database; no cut-off is given here.

Sequence of Cytochrome P450 3A4 (P08684 whole entry): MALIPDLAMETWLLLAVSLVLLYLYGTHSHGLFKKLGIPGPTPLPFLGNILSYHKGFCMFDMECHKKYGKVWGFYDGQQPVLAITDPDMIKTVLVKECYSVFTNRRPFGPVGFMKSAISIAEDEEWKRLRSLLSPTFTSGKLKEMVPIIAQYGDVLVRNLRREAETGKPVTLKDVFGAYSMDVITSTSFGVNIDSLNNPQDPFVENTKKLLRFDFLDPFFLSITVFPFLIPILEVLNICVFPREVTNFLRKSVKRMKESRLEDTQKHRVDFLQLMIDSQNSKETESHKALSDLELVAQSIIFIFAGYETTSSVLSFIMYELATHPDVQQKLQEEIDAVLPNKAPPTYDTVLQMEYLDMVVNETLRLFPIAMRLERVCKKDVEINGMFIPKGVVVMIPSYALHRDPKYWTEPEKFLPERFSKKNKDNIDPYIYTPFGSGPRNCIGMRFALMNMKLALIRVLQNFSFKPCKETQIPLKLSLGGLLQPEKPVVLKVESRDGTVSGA

In the case of `COc1nc(N)nc(Nc2cc(S(N)(=O)=O)ccc2N[C@@H](c2cccc3c2OC(F)(F)O3)c2ncccc2Cl)n1`, the Activity entry in [1] and in series [7] was “Non-Toxic” throughout. Moreover, the inhibition in vivo at 75 mg/kg turned out to be 74% in series [2]; 25% in [3]; 73% in series [5]; 53% in series [12]; 53% in series [13]. The TGI result in [4] was “inactive”. Besides, the inhibition entry in series [6], in series [14] and in [15] was “Active” throughout. Further, the ED50 in [8] amounted to 2.9 nM; in series [9], 30 nM. The Drug uptake result in [10] is “Active”. Besides, in series [11], half-maximal inhibition (IC50) was put at 0.17 nM. In series [16], the logD was 3.5.

The compound `CS(=O)(=O)c1ccc(N[C@H](c2cccc(Cl)c2)c2ccccn2)c(Nc2ncccn2)c1` registered an IC50 in series [17] of 22800 nM. This lies in the double-digit micromolar range.

With `CS(=O)(=O)c1ccc(N[C@@H](c2cccc(Cl)c2)c2ccccn2)c(Nc2ncccn2)c1`, the microsomal CLint in series [18] came to 553 µL/min/mg. The same compound had an IC50 in series [17] of 270 nM.

On to `CC(C)N(C[C@H]1O[C@@H](n2cnc3c(N)ncnc32)[C@H](O)[C@@H]1O)[C@H]1C[C@@H](CCc2nc3cc(C(C)(C)C)ccc3[nH]2)C1`, for which the outcome in [19] was inactive.

As for `COc1nc(Nc2cc(S(C)(=O)=O)ccc2N[C@@H](c2cccc3c2OC(F)(F)O3)c2ncccc2Cl)nc(OC)n1`, the ED50 in series [8] is 12 nM; in series [9], 170 nM. Moreover, the IC50 in series [11] was 0.19 nM.

Regarding `CS(=O)(=O)c1ccc(N[C@H](c2ccccn2)c2cccc(Cl)c2F)c(Nc2ncccn2)c1`, in series [18], the microsomal CLint turned out to be 50 µL/min/mg. This compound gave an IC50 in series [17] of 97 nM.

As to `COc1nc(Nc2cc(S(C)(=O)=O)ccc2N[C@@H](c2cccc(Cl)c2F)c2ncccc2F)nc(OC)n1`, the outcome in series [20] and in series [24] was Active. The Cmax is 12 µM in [21] and 24 µM in [25]. For the same compound, the ED50 in series [8] was found to be 43 nM. This compound registered an AUC at 12 h in [22] of 47 µM·h. The compound further yielded an AUC(0-t) at 12 h in series [23] of 216 µM·h. For the same compound, in [11], it took 0.59 nM to reach half-maximal inhibition (IC50).

In series [17], `NS(=O)(=O)c1ccc(NC(c2ccccc2)c2ccccc2)c([N+](=O)[O-])c1` registered an IC50 of 8500 nM. In other words, the single-digit micromolar range.

For the compound `CS(=O)(=O)c1ccc(N[C@H](c2ccccn2)c2cccc(Cl)c2F)c(Nc2nccc(C(N)=O)n2)c1`, the figures for the bioavailability in series [26] and in series [30] were 36% and 26%, respectively. Moreover, the inhibition entry in series [27] and in series [29] was “inactive” in each case. For the same compound, the inhibition in vivo at 200 mg/kg in series [28] was 50%. Moreover, the values for the ED50 in [8] and in series [9] were 300 nM and 4500 nM, respectively. The TGI entry in series [31] is “inactive”. Besides, the IC50 in series [11] turned out to be 2.1 nM; in series [17], 3.9 nM.

In series [17], `CS(=O)(=O)c1ccc(N[C@@H](c2cccc(Cl)c2F)c2ncccc2F)c(Nc2ncccn2)c1` gave an IC50 of 16 nM.

Compound `CS(=O)(=O)c1ccc(NC(c2cccc(Cl)c2)c2ccccn2)c([N+](=O)[O-])c1` (racemic) came in with an IC50 in series [17] of 4600 nM.
